The text below walks through data of ChEMBL document CHEMBL4342502, “Synthesis and Antichlamydial Activity of Molecules Based on Dysregulators of Cylindrical Proteases” (J Med Chem, 2020).

A short description of series [1]: Toxicity in Drosophila melanogaster assessed as survival rate at 0.25 to 1 mM. The following applies: 1000 µM. In a few lines:
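Drosophila SMART assay using third-instar larvae (72 ± 4 h) from ST and HB crosses. Larvae exposed in hydrated instant mashed-potato medium at 0.25, 0.5 and 1.0 mM final. Vehicle control: water with 1% Tween-80 and 3% ethanol. Survival of treated groups compared statistically with the vehicle control.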

In a further series the test system is HeLa 229. Put plainly: Cytotoxicity against human HeLa 229 cells assessed as reduction in cell viability at 50 ug/ml after 24 hrs by CCK-8 assay. As to conditions: hela 229, 24 h. Format: cell-based. In short, it runs like this:
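HeLa 229 and HaCaT cells in DMEM with 10% FBS and 1% penicillin/streptomycin, 37 °C, 5% CO2, seeded at 5000 cells/well. Next day treated with 50 μg/mL in triplicate, with matching DMSO controls. After 24 h, CCK-8 added for 2 h; corrected absorbance read at 450 nm.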

Series [2] can be described thus: Stability of compound in mouse pre-heated plasma at 50 uM incubated up to 120 mins by HPLC-ESI/MS analysis. The class given is ADME, cell-free. As to conditions: 2 h. In short, it runs like this:
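Compounds from 2.5 mM DMSO stocks incubated at 50 μM final in mouse plasma diluted to 80% with PBS, preheated, 37 °C, shaking. Sampled at 0, 15, 30, 60, 90 and 120 min and quenched with cold acetonitrile. Centrifuged; supernatant analysed by HPLC-ESI-MS. Peak area reported relative to time zero. Enalapril positive control; triplicate.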

Series [3] has as its system Staphylococcus aureus. Put plainly: Antibacterial activity against Staphylococcus aureus JE2 assessed as bacterial growth inhibition at 32 ug/ml measured after 16 hrs by broth microdilution method. The class given is functional, organism-based. In short, it runs like this: (§1)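 Broth microdilution in Mueller Hinton broth, triplicate. Direct colony suspension at 1.5 x 10^8 CFU/mL diluted to ~10^5 CFU/mL. Serial dilutions made from DMSO stocks at 1 mg/mL; vancomycin positive control, blank medium negative control. Incubated 16 h at optimum temperature. MIC is the lowest concentration without visible growth at 600 nm; mean of triplicate determinations.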

A further series deals with Klebsiella pneumoniae. Briefly: Antibacterial activity against Klebsiella pneumoniae ATCC 700603 assessed as bacterial growth inhibition at 32 ug/ml measured after 16 hrs by broth microdilution method. The class given is functional, organism-based.
Series [4] in a line: Half life in human liver microsomes at 1 ug/ml measured up to 60 mins by LC-MS/MS analysis. The class given is ADME, Microsome. The following applies: microsomes, 1 h. In short, it runs like this:
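Human liver microsomes (1.0 mg/mL protein) in 100 mM phosphate pH 7.4 with 10 mM MgCl2 and 2 mM NADPH, preincubated 10 min at 37 °C. Reaction started with compound at 1 μg/mL. Sampled at 0, 5, 15, 20, 30, 45 and 60 min and quenched in methanol with internal standard. Controls: no NADPH (negative), testosterone (positive). Analysed by LC-MS/MS, triplicate.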

For series [5], the system named is Chlamydia trachomatis. Put plainly: Anti-chlamydial activity against Chlamydia trachomatis Serovar LGV-L2 infected in Hep2 cells assessed as inhibition of chlamydial inclusion at 50 ug/ml treated at 8 hrs post infection and measured at 24 hrs post-infection by immunofluorescence assay. The class given is functional, organism-based. In a few lines:
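HEp-2 cells infected with C. trachomatis serovar L2. Compounds at 50 μg/mL added 8 hpi; inclusion number and size assessed by immunofluorescence at 24 hpi against untreated cells. Cell morphology and viability checked by phase-contrast microscopy.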

Series [6] relates to Escherichia coli. Briefly: Antibacterial activity against Escherichia coli ATCC 25922 assessed as bacterial growth inhibition at 32 ug/ml measured after 16 hrs by broth microdilution method. The class given is functional, organism-based.
The test system of another series is Candida albicans. Briefly: Antifungal activity against Candida albicans ATCC 90028 assessed as fungal growth inhibition at 32 ug/ml measured after 16 hrs by broth microdilution method. The class given is functional, organism-based.
Series [7] can be described thus: Activation of recombinant human C-terminal 6xHis-tagged ClpP expressed in Escherichia coli assessed as induction of casein degradation at 0.1 to 1 uM using FITC-labelled casein as substrate pretreated with enzyme for 30 mins followed by substrate addition and measured every 3 mins for 3 hrs in absence of AAA+ chaperone by fluorescence based tecan-plate reader assay. In a few lines:
(§2)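 Recombinant C-terminal His6-tagged ClpP, expressed in a clpAPX-null E. coli strain and purified (mammalian ClpP without mitochondrial signal, codon-optimized). ClpP at 1 or 0.1 μM (E. coli), 1 μM (human, mouse) or 6 μM (chlamydial ClpP1 and ClpP2) preincubated with compound or DMSO, 30 min, 32 °C, in HEPES pH 7.6/KCl/MgCl2/DTT/glycerol buffer. 20 μM FITC-casein then added. Fluorescence (ex 490/em 525 nm) read every 3 min for 3 h. At least three runs on at least two protein preparations.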

Series [8] can be described thus: Drug metabolism in human liver microsomes assessed as amount of drug modified at 1 ug/ml […] in presence of NADPH by LC-MS/MS analysis. The class given is ADME, Microsome. The following applies: read-out: Drug metabolism.
Series [9] concerns Staphylococcus aureus. Briefly: Antibacterial activity against methicillin-resistant Staphylococcus aureus ATCC 43300 assessed as bacterial growth inhibition at 32 ug/ml measured after 16 hrs by broth microdilution method. Format: functional, organism-based.
Series [10] relates to Escherichia coli. Put plainly: Antibacterial activity against Escherichia coli K12 assessed as bacterial death up to 256 ug/ml measured after 16 hrs by broth microdilution method. The class given is functional, organism-based. The following applies: K-12. In a few lines: as §1
Series [11] relates to Chlamydia trachomatis. Put plainly: Activation of recombinant Chlamydia trachomatis Serovar LGV-L2 C-terminal 6xhis-tagged ClpP1/ClpP2 dimer expressed in Escherichia coli assessed as induction of casein degradation at 0.1 to 1 uM using FITC-labelled casein as substrate pretreated with enzyme for 30 mins followed by substrate addition and measured every 3 mins for 3 hrs in absence of AAA+ chaperone by fluorescence based tecan-plate reader assay. In short, it runs like this: as §2

In another series the test system is Cryptococcus neoformans. Put plainly: Antifungal activity against Cryptococcus neoformans var. grubii H99 ATCC […] as fungal growth inhibition at 32 ug/ml measured after 16 hrs by broth microdilution method. The class given is functional, organism-based. The following applies: var. grubii H99 ATCC 208821.
Series [12] relates to Chlamydia trachomatis. Briefly: Anti-chlamydial activity against Chlamydia trachomatis Serovar LGV-L2 infected in Hep2 cells assessed as reduction in chlamydial infectivity by measuring decrease in inclusion forming units at 50 ug/ml treated at 8 hrs post-infection and 24 hrs later re-infecting fresh Hep2 cells monolayer with infected cells and measured at 24 hrs post re-infection by immunofluorescence staining based microscopy analysis. The class given is functional, organism-based. In short, it runs like this:
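HEp-2 cells in DMEM with 10% FBS, infected with C. trachomatis L2 at MOI 1. Compounds added 8 hpi in triplicate; DMSO stocks at 50 mg/mL. At 24 hpi lysates collected in sucrose storage medium, frozen at −80 °C, and used to infect fresh HEp-2 monolayers in 10-fold dilutions. After 24 h, stained with goat anti-MOMP and Alexa488 secondary. Inclusions counted in 15 fields at 20x; IFU = mean count per field corrected for dilution.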

A short description of series [13]: Mutagenicity in Drosophila melanogaster somatic cells assessed as frequency of clone formation in ST crosses at 0.25 to 1 mM by SMART assay. Format: ADME. As to conditions: 1000 µM. In short, it runs like this:
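Drosophila SMART wing-spot assay, ST and HB crosses. Third-instar larvae (72 ± 4 h) placed on hydrated instant mashed potato medium containing compound at 0.25, 0.5 or 1.0 mM final. Negative control: water with 1% Tween-80 and 3% ethanol. Statistics by Frei and Würgler two-sided U test, P≤0.05.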

The source made the active and inactive calls. No cut-off for these calls is given here.

For the compound `CC(C)(C(=O)NCCCc1ccccc1)S(=O)(=O)c1ccc(C(F)(F)F)cc1`, the Activity entry in series [1] was “Non-Toxic”; in the series on HeLa 229, “Toxic”; in series [7], “Active”; in [13] it was “Non-Toxic”. In addition, the Stability entry in series [2] was “Stable”. In addition, the inhibition entry in the series on Staphylococcus aureus [3], in the series with Klebsiella pneumoniae, with Escherichia coli [6], with Candida albicans, with Staphylococcus aureus [9] and with Cryptococcus neoformans was “inactive” throughout. In series [4], this compound gave a t1/2 of 6.13 min. Moreover, the inhibition result in the series on Chlamydia trachomatis [5] and in the series with Chlamydia trachomatis [12] was “Active” in each case. For the same compound, in series [8], the metabolised at 10 min, 1 ug/ml was 90%. Further, the outcome in the series on Escherichia coli [10] was inactive. In addition, the outcome with Chlamydia trachomatis [11] was Active.
Consider `CC(C)(C(=O)N1CCN(Cc2ccc(Cl)cc2)CC1)S(=O)(=O)c1ccc(C(F)(F)F)cn1`, for which the Activity entry in series [1] is recorded as “Non-Toxic”; in the series on HeLa 229, “Non-Toxic”; in series [7], “Not Active”; in series [13], “Non-Toxic”. Besides, the Stability result in [2] was “Stable”. The inhibition entry with Staphylococcus aureus [3], with Klebsiella pneumoniae, in the series on Escherichia coli [6], in the series on Candida albicans, in the series on Staphylococcus aureus [9] and with Cryptococcus neoformans was “inactive” each time. The compound also registered a t1/2 in series [4] below 2 min. The inhibition result in the series on Chlamydia trachomatis [5] and with Chlamydia trachomatis [12] was “Active” in each case. Further, the metabolised at 10 min, 1 ug/ml in [8] came out at 90%. Also, the outcome with Escherichia coli [10] and with Chlamydia trachomatis [11] was inactive.
